Laboratory results reported in ChEMBL document CHEMBL1141302, “Anti-Helicobacter pylori and thrombin inhibitory components from Chinese dragon's blood, Dracaena cochinchinensis” (J Nat Prod, 2007).
In brackets after ≈: the same amount, converted by molar mass.

Columns and labels:
Dipeptidyl peptidase 4 = Dipeptidyl peptidase 4 (Homo sapiens, UniProt P27487); assay: Inhibition of human recombinant DPP4
Procedure, shortened: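 Recombinant human DPP-IV, expressed and purified in-house, at 0.01 nM in 100 mM Hepes pH 7.5 with 10 µM Ala-Pro-AMC substrate and 2% DMSO.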

Helicobacter pylori = assay: Antibacterial activity against Helicobacter pylori ATCC 43504 by agar dilution method; format: functional
Procedure, shortened: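 Mueller-Hinton agar plates with 7% lysed sheep blood and 2-fold serial dilutions of compound; spots of 5 µL bacterial suspension (10^7 cfu/mL) by multipoint inoculator; 37°C for 3 days, microaerobic (5% O2, 10% CO2, 85% N2, 98% humidity). MIC read as lowest inhibitory concentration; drug-free and DMSO-dilution plates as negative controls.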

Prothrombin = Prothrombin (Homo sapiens, UniProt P00734); assay: Inhibition of human thrombin

Chain of Dipeptidyl peptidase 4 (P27487 whole entry): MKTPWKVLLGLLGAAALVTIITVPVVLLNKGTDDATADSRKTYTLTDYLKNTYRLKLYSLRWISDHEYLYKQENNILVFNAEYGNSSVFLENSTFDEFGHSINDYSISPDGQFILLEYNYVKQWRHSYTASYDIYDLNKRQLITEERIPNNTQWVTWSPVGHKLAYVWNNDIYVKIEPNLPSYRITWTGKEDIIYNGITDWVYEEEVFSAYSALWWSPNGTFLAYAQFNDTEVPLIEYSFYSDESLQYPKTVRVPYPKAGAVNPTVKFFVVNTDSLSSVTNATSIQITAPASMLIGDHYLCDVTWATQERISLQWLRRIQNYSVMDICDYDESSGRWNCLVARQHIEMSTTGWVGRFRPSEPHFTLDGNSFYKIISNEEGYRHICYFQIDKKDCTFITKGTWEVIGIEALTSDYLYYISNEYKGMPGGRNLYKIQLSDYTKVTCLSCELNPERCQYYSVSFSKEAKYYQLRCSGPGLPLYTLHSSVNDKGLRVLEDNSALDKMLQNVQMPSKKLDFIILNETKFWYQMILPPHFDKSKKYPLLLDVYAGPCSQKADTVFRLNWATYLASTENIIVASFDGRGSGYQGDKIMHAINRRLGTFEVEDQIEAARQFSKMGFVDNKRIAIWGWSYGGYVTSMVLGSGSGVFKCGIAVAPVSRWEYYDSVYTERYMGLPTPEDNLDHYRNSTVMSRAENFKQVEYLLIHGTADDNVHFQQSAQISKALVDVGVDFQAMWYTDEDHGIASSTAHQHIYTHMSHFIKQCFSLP

COc1ccc(C(CCc2ccc(O)cc2OC)c2c(OC)cc(/C=C/c3ccc(O)cc3)cc2OC)cc1 (stereo not given) [COCHINCHINENENE A]
IC50 (Dipeptidyl peptidase 4): > 36.9 µM | MIC (Helicobacter pylori): 60.8 µM (≈ 32 µg/mL) | IC50 (Prothrombin): > 9.5 µM

COc1c(O)ccc2c1OCC(Cc1ccc(O)cc1)C2 (stereo not given)
MIC (Helicobacter pylori): 55.9 µM (≈ 16 µg/mL)

COc1ccc(C(CCc2ccc(O)cc2OC)c2cc(CCC(=O)c3ccc(O)cc3)c(OC)cc2O)cc1 (stereo not given) [COCHINCHINENIN C]
IC50 (Dipeptidyl peptidase 4): > 36.9 µM | MIC (Helicobacter pylori): 29.5 µM (≈ 16 µg/mL) | IC50 (Prothrombin): > 9.2 µM

COc1ccc2c(c1C)O[C@@H](c1ccc(O)cc1)CC2
MIC (Helicobacter pylori): 59.3 µM (≈ 16 µg/mL)

COc1ccc([C@@H]2CCc3ccc(O)cc3O2)cc1
MIC (Helicobacter pylori): 250 µM (≈ 64.1 µg/mL)

COc1ccc(CCC(=O)c2ccc(O)cc2)c(OC)c1
MIC (Helicobacter pylori): 224 µM (≈ 64.1 µg/mL)

COc1cc(O)c(C(CCc2ccc(O)cc2OC)c2ccc(O)cc2)cc1CCC(=O)c1ccc(O)cc1 (stereo not given)
IC50 (Dipeptidyl peptidase 4): > 36.9 µM | MIC (Helicobacter pylori): 60.6 µM (≈ 32 µg/mL) | IC50 (Prothrombin): 26.3 µM

COc1ccc(C(CCc2ccc(O)cc2OC)c2c(O)cc(OC)cc2/C=C/c2ccc(O)cc2)cc1 (stereo not given) [COCHINCHINENENE B]
IC50 (Dipeptidyl peptidase 4): > 39.1 µM | MIC (Helicobacter pylori): 62.5 µM (≈ 32 µg/mL) | IC50 (Prothrombin): 17.8 µM

COc1cc(O)ccc1CCC(=O)c1ccc(O)cc1
MIC (Helicobacter pylori): 235 µM (≈ 64.1 µg/mL)

COc1ccc(/C=C/c2cc(O)cc(O)c2)cc1 [RESVERATROL 4'-METHYL ETHER]
MIC (Helicobacter pylori): 264 µM (≈ 64.1 µg/mL)

Oc1ccc(/C=C/c2cc(O)cc(O)c2)cc1 [RESVERATROL]
MIC (Helicobacter pylori): 281 µM (≈ 64.1 µg/mL)

COc1cc(O)c2c(c1C)O[C@H](c1ccc(O)cc1)CC2
MIC (Helicobacter pylori): 55.9 µM (≈ 16 µg/mL)

COc1cc(O)cc(OC)c1CCC(=O)c1ccc(O)cc1
MIC (Helicobacter pylori): 212 µM (≈ 64.1 µg/mL)

O=C(CCc1ccc(O)cc1O)c1ccc(O)cc1
MIC (Helicobacter pylori): 248 µM (≈ 64.1 µg/mL)

COc1cc(O)ccc1CCC(c1ccc(O)cc1)c1cc2c(c(C)c1O)O[C@@H](c1ccc(O)cc1)CC2 (stereo not given in full)
IC50 (Dipeptidyl peptidase 4): > 39.1 µM | MIC (Helicobacter pylori): 62.5 µM (≈ 32 µg/mL) | IC50 (Prothrombin): 21.5 µM

COc1cc(O)cc(O)c1CCC(=O)c1ccc(O)cc1
MIC (Helicobacter pylori): 111 µM (≈ 32 µg/mL)

COc1cc(OC)c(C(CCc2ccc(O)cc2OC)c2ccc(O)cc2)cc1CCC(=O)c1ccc(O)cc1 (stereo not given) [COCHINCHINENIN B]
IC50 (Dipeptidyl peptidase 4): > 36.9 µM | MIC (Helicobacter pylori): 29.5 µM (≈ 16 µg/mL) | IC50 (Prothrombin): 12.3 µM

COc1cc(O)ccc1C(=O)/C=C/c1ccc(O)cc1
MIC (Helicobacter pylori): 118 µM (≈ 32 µg/mL)

COC1=CC(=O)C=C(OC)C1(O)CCC(=O)c1ccc(O)cc1 [COCHINCHINENONE]
MIC (Helicobacter pylori): 201 µM (≈ 64.1 µg/mL)

Cc1c(O)ccc2c1O[C@H](c1ccc(O)cc1)CC2
MIC (Helicobacter pylori): 31.3 µM (≈ 8.02 µg/mL)

CC1(C)S[C@@H]2[C@H](NC(=O)[C@H](N)c3ccc(O)cc3)C(=O)N2[C@H]1C(=O)O [AMOXICILLIN]
MIC (Helicobacter pylori): 0.08 µM (≈ 0.0292 µg/mL)

COc1cc(O)ccc1CCC(c1ccc(O)cc1)c1c(O)cc(O)cc1/C=C/c1ccc(O)cc1 (stereo not given) [COCHINCHINENENE D]
IC50 (Dipeptidyl peptidase 4): > 41.3 µM | MIC (Helicobacter pylori): 66.1 µM (≈ 32 µg/mL) | IC50 (Prothrombin): > 41.3 µM

Cc1ncc([N+](=O)[O-])n1CCO [METRONIDAZOLE]
MIC (Helicobacter pylori): 748 µM (≈ 128 µg/mL)

COc1cc(O)ccc1CCC(c1ccc(O)cc1)c1c(/C=C/c2ccc(O)cc2)cc(O)cc1OC (stereo not given) [COCHINCHINENENE C]
IC50 (Dipeptidyl peptidase 4): > 40.2 µM | MIC (Helicobacter pylori): 64.3 µM (≈ 32.1 µg/mL) | IC50 (Prothrombin): 26.7 µM
